Values after ≈ are worked out from the molar mass of the structure shown.
What was measured:
Staphylococcus aureus [1] = experiment: Antimicrobial activity against community acquired methicillin-resistant Staphylococcus aureus isolate 156 infected in immunocompetent ICR mouse assessed as reduction in bacterial load at 12.5 […] after 24 hrs; type: functional
Summary of the method: (§1)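 Non-neutropenic ICR mice (no cyclophosphamide). Each thigh inoculated im with 0.1 ml of ~10^8 CFU/ml. Tigecycline given sc once daily at 1.56, 3.13, 6.25 or 12.5 mg/kg starting 2 h post-infection, 3 mice/group. Thighs harvested at 24 h, homogenized, plated on blood agar; log10 CFU change vs 0-h controls.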

[2] = Cmax in neutropenic ICR mouse infected with Staphylococcus aureus ATCC 29213 at 6.25 mg/kg, sc by HPLC; type: ADME, organism-based; set-up: dose 6.25 mg/kg, route subcutaneous; details: in vivo
Summary of the method: (§2)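 Neutropenic female ICR mice (cyclophosphamide 150 and 100 mg/kg ip, 4 days and 1 day before inoculation), both thighs inoculated im with ~10^7 CFU/ml of ATCC 29213. Single sc doses of 50, 25, 12.5 or 6.25 mg/kg. Cardiac blood taken from groups of six at 8–12 times over 0.5–24 h. Serum measured by HPLC (linear 0.05–5 µg/ml). Two-compartment fit by nonlinear least squares; AUC by trapezoidal rule.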

[3] = r2 for fT>MIC in hospital-acquired methicillin-resistant Staphylococcus aureus isolate 152-infected neutropenic ICR mouse
[4] = r2 of fT>MIC in methicillin-sensitive methicillin-sensitive Staphylococcus aureus ATCC 29213-infected neutropenic ICR mouse
Staphylococcus aureus [5] = experiment: Antimicrobial activity against Hospital-acquired methicillin-resistant Staphylococcus aureus isolate 56 by broth microdilution method; type: functional
Summary of the method: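 Tigecycline MIC by CLSI broth microdilution, run in triplicate; modal MIC reported. Isolates stored at –80°C in double-strength skim milk and subcultured twice on Trypticase soy agar with 5% sheep blood before use.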

[6] = fAUC/MIC in methicillin-sensitive Staphylococcus aureus ATCC 29213-infected neutropenic ICR mouse at 80% effective exposure index; type: functional
Summary of the method: (§3)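 fT>MIC, fCmax/MIC and fAUC/MIC were built from the serum pharmacokinetics, protein binding, modal broth-microdilution MIC (triplicate, CLSI) and 24-h thigh CFU change. Each index was fit to a sigmoidal Emax model. EI50, EI80 and stasis exposures were taken from each isolate's curve.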

[7] = AUC (0 to 24 hrs) in neutropenic ICR mouse infected with Staphylococcus aureus ATCC 29213 at 12.5 mg/kg, sc by HPLC; type: ADME, organism-based; set-up: time < 24 hr, dose 12.5 mg/kg, route subcutaneous; details: plasma; summary of the method: as §2
[8] = Elimination half life in neutropenic ICR mouse infected with methicillin-sensitive Staphylococcus aureus ATCC 29213 at 25 mg/kg, sc by HPLC; type: ADME, organism-based; set-up: dose 25 mg/kg, route subcutaneous; details: in vivo, read-out: beta t1/2 (converted); summary of the method: as §2
[9] = fAUC/MIC in methicillin-sensitive Staphylococcus aureus ATCC 25923-infected neutropenic ICR mouse at 80% effective exposure index; type: functional
[10] = Protein binding in methicillin-sensitive Staphylococcus aureus ATCC 29213-infected neutropenic ICR mouse serum at 50 mg/kg, sc by HPLC; type: ADME, organism-based; set-up: dose 50 mg/kg, route subcutaneous; details: read-out: PB (converted)
[11] = fAUC/MIC in community acquired methicillin-resistant Staphylococcus aureus isolate 156-infected neutropenic ICR mouse at 80% effective exposure index; type: functional
Summary of the method: (§4)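 Single-dose serum PK in infected neutropenic mice (sc 6.25–50 mg/kg; HPLC; two-compartment fit; AUC by trapezoidal rule; lower doses simulated). Free fraction from ultrafiltration of spiked mouse serum, in triplicate. Free exposures divided by modal MIC and plotted against 24-h log10 CFU change with a sigmoidal Emax model; EI50, EI80 and stasis values read from the fitted curves.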

[12] = Tmax in neutropenic ICR mouse infected with Staphylococcus aureus ATCC 29213 at 12.5 mg/kg, sc by HPLC; type: ADME, organism-based; set-up: dose 12.5 mg/kg, route subcutaneous; details: in vivo; summary of the method: as §2
[13] = r2 for fAUC/MIC in methicillin-sensitive Staphylococcus aureus ATCC 29213-infected neutropenic ICR mouse
Staphylococcus aureus [14] = experiment: Antimicrobial activity against hospital-acquired methicillin-resistant Staphylococcus aureus isolate 152 infected in neutropenic ICR mouse assessed as change in bacterial load after 24 hrs; type: functional
Summary of the method: (§5)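 Female ICR mice (~25 g) made neutropenic with cyclophosphamide 150 and 100 mg/kg ip, 4 and 1 days before infection. Each thigh inoculated im with 0.1 ml of ~10^7 CFU/ml from an overnight subculture. Tigecycline sc (0.2 ml) given 2 h later as single or multiple doses of 1.56–50 mg/kg, 1.56–400 mg/kg/day, 3 mice/group. Saline-injected controls. Thighs harvested at 24 h, homogenized in saline, plated on blood agar; log10 CFU change vs 0-h controls.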

Staphylococcus aureus [15] = experiment: Antimicrobial activity against methicillin-sensitive Staphylococcus aureus ATCC 25923 infected in neutropenic ICR mouse assessed as change in bacterial load after 24 hrs; type: functional; summary of the method: as §5
Serum = experiment: fAUC in serum of methicillin-sensitive Staphylococcus aureus ATCC 29213-infected neutropenic ICR mouse at 1.56 to 400 mg/kg, sc by HPLC; type: ADME, organism-based; set-up: dose 1.56-400 mg/kg, route subcutaneous; details: in vivo
[16] = r2 for fCmax/MIC in methicillin-sensitive Staphylococcus aureus ATCC 25923-infected neutropenic ICR mouse
[17] = r2 for fT>MIC in hospital-acquired methicillin-resistant Staphylococcus aureus isolate 56-infected neutropenic ICR mouse
[18] = fAUC/MIC in community acquired methicillin-resistant Staphylococcus aureus isolate 147-infected neutropenic ICR mouse at 50% effective exposure index; type: functional; summary of the method: as §4
[19] = AUC (0 to 24 hrs) in neutropenic ICR mouse infected with Staphylococcus aureus ATCC 29213 at 6.25 mg/kg, sc by HPLC; type: ADME, organism-based; set-up: time < 24 hr, dose 6.25 mg/kg, route subcutaneous; details: plasma; summary of the method: as §2
[20] = Cmax in neutropenic ICR mouse infected with Staphylococcus aureus ATCC 29213 at 25 mg/kg, sc by HPLC; type: ADME, organism-based; set-up: dose 25 mg/kg, route subcutaneous; details: in vivo; summary of the method: as §2
[21] = fAUC/MIC in community acquired methicillin-resistant Staphylococcus aureus isolate 156 infected-immunocompetent ICR mouse at 12.5 […], sc QD; type: functional
Summary of the method: (§6)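 Derived from neutropenic-mouse serum PK (HPLC, two-compartment fit) with ultrafiltration protein-binding correction, divided by modal MIC.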

[22] = fAUC/MIC in community acquired methicillin-resistant Staphylococcus aureus isolate 156 infected-immunocompetent ICR mouse at 6.25 […], sc QD; type: functional; summary of the method: as §6
[23] = r2 for fT>MIC in community acquired methicillin-resistant Staphylococcus aureus isolate 147-infected neutropenic ICR mouse
Staphylococcus aureus [24] = experiment: Antimicrobial activity against community acquired methicillin-resistant Staphylococcus aureus isolate 156 infected in immunocompetent ICR mouse assessed as reduction in bacterial load at […] after 24 hrs; type: functional; summary of the method: as §1
[25] = fAUC/MIC in methicillin-sensitive Staphylococcus aureus ATCC 29213-infected neutropenic ICR mouse at stasis dose; type: functional; summary of the method: as §3
[26] = r2 for fT>MIC in community acquired methicillin-resistant Staphylococcus aureus isolate 156-infected neutropenic ICR mouse

Work on `CN(C)c1cc(NC(=O)CNC(C)(C)C)c(O)c2c1C[C@H]1C[C@H]3[C@H](N(C)C)C(O)=C(C(N)=O)C(=O)[C@@]3(O)C(O)=C1C2=O` [TIGECYCLINE] yielded a log10cfu (Staphylococcus aureus [1]) of 1.6, a Cmax [2] of 1680 ng/mL and a r2 [3] of 0.511%. It also gave a r2 [4] of 0.699%, an MIC (Staphylococcus aureus [5]) of 0.5 µg/mL (≈ 0.854 µM) and a fAUC/MIC [6] of 4.1. The AUC(0-t) at 24 h [7] was 9100 ng·h/mL, the half-life [8] was 708 min and the fAUC/MIC [9] was 7. The fraction unbound [10] was 0.071, the fAUC/MIC [11] was 13 and the Tmax [12] was 27 min. For the same compound, the r2 [13] was 0.983, the log10CFU/ml (Staphylococcus aureus [14]) was 1.8 and the log10CFU/ml (Staphylococcus aureus [15]) was 1.4. It also gave a fAUC (Serum) of 0.2 µg·h/mL, a r2 [16] of 0.508 and a r2 [17] of 0.341%. For the same compound, the fAUC/MIC [18] was 1.5, the AUC(0-t) at 24 h [19] was 4800 ng·h/mL and the Cmax [20] was 5330 ng/mL. The fAUC/MIC [21] was 8.8, the fAUC/MIC [22] was 7.2 and the r2 [23] was 0.483%. The log10cfu (Staphylococcus aureus [24]) was 1.9, the fAUC/MIC [25] was 0.5 and the r2 [26] was 0.894%.

— ChEMBL document CHEMBL1629660, “Pharmacodynamics of tigecycline against phenotypically diverse Staphylococcus aureus isolates in a murine thigh model” (Antimicrob Agents Chemother, 2009)
